Values after ≈ are worked out from the molar mass of the structure shown.
Tests used:
[1] = molecular target: T1, PXR (NR1I2) (Homo sapiens, UniProt O75469); assay: Activation of human PXR at 10 uM in presence of rifampicin; format: ADME; details: read-out: Activity
T1 sequence (O75469 whole entry): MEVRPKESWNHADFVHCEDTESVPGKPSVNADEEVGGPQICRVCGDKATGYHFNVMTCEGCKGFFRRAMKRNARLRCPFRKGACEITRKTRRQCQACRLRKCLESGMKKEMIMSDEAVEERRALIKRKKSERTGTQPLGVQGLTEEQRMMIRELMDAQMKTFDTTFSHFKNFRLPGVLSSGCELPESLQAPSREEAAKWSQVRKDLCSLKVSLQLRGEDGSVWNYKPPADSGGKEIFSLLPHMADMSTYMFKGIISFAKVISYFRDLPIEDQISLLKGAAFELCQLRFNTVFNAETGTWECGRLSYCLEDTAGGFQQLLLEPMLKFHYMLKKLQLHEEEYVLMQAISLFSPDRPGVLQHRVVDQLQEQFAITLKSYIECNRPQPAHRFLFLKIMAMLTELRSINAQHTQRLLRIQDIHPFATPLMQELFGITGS

[2] = molecular target: Sodium channel protein type 5 subunit alpha (Homo sapiens, UniProt Q14524); assay: Inhibition of human Nav1.5 expressed in HEK293 cells assessed as reduction in peak inward current by ionworks quattro electrophysiology assay; format: cell-based
Sodium channel protein type 5 subunit alpha, sequence (Q14524 whole entry): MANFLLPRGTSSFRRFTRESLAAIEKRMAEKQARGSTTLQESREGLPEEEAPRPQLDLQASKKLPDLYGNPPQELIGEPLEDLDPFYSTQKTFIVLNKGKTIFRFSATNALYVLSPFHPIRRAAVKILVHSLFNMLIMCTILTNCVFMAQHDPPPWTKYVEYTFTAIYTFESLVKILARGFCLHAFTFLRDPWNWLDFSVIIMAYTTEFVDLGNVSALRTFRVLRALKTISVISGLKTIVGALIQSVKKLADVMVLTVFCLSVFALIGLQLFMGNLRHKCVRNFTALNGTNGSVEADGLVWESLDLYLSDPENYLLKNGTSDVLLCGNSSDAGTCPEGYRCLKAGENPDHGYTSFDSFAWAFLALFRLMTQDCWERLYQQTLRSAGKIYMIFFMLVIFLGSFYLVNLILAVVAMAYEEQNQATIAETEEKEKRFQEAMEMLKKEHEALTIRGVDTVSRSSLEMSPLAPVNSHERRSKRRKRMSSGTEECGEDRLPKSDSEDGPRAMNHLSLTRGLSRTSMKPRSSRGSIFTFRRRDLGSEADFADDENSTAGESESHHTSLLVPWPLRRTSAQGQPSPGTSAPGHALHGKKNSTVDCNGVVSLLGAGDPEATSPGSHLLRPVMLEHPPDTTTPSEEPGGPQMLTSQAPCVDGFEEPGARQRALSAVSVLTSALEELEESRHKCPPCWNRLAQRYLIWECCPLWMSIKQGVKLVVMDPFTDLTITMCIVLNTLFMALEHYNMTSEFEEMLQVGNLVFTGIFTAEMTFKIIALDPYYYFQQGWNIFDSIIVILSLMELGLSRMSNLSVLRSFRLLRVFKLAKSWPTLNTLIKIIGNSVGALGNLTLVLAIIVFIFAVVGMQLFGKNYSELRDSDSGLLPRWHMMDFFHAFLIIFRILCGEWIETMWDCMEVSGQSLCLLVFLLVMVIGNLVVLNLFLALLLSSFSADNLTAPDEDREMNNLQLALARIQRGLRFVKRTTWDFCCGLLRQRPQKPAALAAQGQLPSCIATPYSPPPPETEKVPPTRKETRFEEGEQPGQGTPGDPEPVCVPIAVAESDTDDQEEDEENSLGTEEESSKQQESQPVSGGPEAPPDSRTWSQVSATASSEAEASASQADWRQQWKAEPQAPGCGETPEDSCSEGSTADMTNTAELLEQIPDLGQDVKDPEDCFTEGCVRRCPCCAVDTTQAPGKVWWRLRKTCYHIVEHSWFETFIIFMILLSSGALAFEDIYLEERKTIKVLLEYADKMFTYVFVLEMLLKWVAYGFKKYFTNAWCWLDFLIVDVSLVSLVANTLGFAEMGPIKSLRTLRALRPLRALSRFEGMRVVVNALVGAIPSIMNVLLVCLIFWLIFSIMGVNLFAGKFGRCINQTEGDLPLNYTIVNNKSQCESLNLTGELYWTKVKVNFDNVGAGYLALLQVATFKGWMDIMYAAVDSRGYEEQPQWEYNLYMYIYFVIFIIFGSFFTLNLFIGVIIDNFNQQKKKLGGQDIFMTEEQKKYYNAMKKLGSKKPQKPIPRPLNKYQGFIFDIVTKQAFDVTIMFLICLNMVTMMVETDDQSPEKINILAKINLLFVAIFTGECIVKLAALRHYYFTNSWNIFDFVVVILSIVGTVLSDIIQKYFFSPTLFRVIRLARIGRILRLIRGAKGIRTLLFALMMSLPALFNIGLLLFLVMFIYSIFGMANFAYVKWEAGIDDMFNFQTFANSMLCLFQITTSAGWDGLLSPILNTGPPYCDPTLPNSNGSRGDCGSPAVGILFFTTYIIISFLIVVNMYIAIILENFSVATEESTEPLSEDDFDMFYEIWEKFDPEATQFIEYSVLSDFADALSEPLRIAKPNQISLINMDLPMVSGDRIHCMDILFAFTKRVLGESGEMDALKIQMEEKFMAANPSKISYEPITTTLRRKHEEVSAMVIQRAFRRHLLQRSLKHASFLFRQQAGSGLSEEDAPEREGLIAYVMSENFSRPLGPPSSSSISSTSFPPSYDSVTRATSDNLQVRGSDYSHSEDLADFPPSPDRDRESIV

[3] = Intrinsic clearance in human liver microsomes at 1 uM after 1 to 40 mins in presence of NADPH by LC-MS/MS analysis; format: ADME, microsome; details: read-out: CLH
[4] = Intrinsic clearance in rat liver microsomes at 1 uM after 1 to 40 mins in presence of NADPH by LC-MS/MS analysis; format: ADME, microsome; details: read-out: CLH
[5] = molecular target: Sodium channel protein type 9 subunit alpha (Homo sapiens, UniProt Q15858); assay: Inhibition of human Nav1.7 expressed in HEK293 cells incubated for 3 to 5 mins at -125 mV holding potential by electrophysiology assay; format: cell-based
Sodium channel protein type 9 subunit alpha, sequence (Q15858 whole entry): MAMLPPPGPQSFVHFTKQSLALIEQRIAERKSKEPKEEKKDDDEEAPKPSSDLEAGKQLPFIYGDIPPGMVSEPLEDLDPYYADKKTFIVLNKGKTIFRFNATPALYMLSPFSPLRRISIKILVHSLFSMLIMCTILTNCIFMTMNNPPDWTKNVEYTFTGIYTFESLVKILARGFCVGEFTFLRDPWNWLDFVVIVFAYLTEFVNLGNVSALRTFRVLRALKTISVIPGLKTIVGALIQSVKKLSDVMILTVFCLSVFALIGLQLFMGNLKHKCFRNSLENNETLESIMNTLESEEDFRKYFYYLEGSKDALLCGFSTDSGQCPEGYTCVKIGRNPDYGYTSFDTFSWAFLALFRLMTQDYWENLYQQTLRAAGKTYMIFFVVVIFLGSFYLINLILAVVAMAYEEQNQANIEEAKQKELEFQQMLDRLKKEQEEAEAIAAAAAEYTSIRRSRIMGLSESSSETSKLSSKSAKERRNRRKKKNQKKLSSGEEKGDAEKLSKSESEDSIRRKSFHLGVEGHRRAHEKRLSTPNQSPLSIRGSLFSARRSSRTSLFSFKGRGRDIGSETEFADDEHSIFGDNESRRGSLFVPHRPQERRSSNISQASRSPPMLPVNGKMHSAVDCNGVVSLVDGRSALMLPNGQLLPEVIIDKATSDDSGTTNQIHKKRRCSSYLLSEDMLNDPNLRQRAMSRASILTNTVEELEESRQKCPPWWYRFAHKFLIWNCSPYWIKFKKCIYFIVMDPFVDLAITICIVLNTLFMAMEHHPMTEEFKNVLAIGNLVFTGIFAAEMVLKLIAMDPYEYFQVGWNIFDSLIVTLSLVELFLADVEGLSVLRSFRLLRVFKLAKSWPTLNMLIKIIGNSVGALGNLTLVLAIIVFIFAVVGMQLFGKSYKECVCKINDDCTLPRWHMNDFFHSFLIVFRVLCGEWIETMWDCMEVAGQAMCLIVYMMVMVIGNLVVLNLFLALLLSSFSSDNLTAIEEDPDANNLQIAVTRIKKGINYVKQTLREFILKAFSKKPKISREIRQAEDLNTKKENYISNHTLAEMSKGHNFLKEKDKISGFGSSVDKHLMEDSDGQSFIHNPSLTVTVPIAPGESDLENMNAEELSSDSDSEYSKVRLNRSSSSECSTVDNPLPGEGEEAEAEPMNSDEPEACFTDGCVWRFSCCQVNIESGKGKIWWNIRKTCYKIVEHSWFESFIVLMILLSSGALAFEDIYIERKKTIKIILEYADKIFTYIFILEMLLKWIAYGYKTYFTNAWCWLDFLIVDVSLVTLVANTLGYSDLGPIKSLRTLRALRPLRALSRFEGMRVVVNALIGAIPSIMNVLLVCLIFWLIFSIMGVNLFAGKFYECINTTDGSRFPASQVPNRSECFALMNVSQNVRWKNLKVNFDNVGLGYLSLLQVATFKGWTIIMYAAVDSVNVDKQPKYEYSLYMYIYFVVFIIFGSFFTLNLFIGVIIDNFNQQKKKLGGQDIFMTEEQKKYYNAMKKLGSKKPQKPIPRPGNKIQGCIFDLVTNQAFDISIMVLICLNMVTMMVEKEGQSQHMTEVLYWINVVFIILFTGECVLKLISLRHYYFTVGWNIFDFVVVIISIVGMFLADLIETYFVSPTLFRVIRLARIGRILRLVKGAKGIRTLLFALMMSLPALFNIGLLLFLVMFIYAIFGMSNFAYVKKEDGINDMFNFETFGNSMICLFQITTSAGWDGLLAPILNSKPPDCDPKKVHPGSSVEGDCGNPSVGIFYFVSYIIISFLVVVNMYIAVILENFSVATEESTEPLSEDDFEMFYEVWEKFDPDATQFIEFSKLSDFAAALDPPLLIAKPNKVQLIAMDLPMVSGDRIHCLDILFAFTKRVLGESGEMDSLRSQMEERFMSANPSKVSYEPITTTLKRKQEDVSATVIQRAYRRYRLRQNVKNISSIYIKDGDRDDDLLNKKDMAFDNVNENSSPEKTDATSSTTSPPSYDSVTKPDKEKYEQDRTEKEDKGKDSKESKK

[6] = Total clearance in dog at 0.25 mg/kg, iv; format: ADME, organism-based, Canis lupus familiaris; details: in vivo
Procedure, shortened: (§1)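 Male dogs received a single 0.25 mg/kg iv dose in DMSO. Unbound clearance (CLu) is total clearance divided by fu, the unbound fraction in plasma.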

[7] = test system: Rattus norvegicus; assay: Unbound clearance in rat at 0.5 mg/kg, iv; format: ADME, organism-based; details: in vivo
Procedure, shortened: (§2)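 Male rats given a single 0.5 mg/kg iv dose in DMSO. Unbound clearance (CLu) is total clearance divided by fu, the unbound fraction in plasma.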

[8] = molecular target: T2, Cytochrome P450 3A4 (Homo sapiens, UniProt P08684); assay: Inhibition of CYP3A4 (unknown origin); format: ADME
T2 sequence (P08684 whole entry): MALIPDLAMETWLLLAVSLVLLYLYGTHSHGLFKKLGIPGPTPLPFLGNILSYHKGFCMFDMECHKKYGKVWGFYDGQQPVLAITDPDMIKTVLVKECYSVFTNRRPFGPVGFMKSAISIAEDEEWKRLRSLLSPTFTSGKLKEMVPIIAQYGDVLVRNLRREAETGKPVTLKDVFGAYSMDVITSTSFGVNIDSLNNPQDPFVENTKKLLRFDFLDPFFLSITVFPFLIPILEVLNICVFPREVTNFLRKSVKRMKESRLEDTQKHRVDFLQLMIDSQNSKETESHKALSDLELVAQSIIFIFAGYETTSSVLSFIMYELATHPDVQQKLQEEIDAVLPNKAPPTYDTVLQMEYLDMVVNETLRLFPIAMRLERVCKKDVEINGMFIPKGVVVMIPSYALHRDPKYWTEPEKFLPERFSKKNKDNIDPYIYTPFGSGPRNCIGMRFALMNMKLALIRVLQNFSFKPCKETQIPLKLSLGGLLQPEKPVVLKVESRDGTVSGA

[9] = Total clearance in rat at 0.5 mg/kg, iv; format: ADME, organism-based; details: in vivo; procedure, shortened: as §2
[10] = test system: Canis familiaris; assay: Unbound clearance in dog at 0.25 mg/kg, iv; format: ADME, organism-based, Canis lupus familiaris; details: in vivo; procedure, shortened: as §1
[11] = molecular target: T2, Cytochrome P450 3A4; assay: Induction of CYP3A4 in human hepatocytes at 10 uM relative to rifampicin
[12] = Intrinsic clearance in dog liver microsomes; format: ADME, Canis lupus familiaris, microsome; details: read-out: CLH
[13] = Aqueous solubility of the compound in PBS after 48 hrs by shake flask method; format: physicochemical

SMILES	activity at 10 µM [1] [%]	IC50 [2] [nM]	microsomal CLint at 1 µM [3] [µL/min/mg]	microsomal CLint at 1 µM [4] [µL/min/mg]	IC50 [5] [nM]	clearance [6] [mL/min/kg]	CL free [7] [mL/min/kg]	IC50 [8] [nM]	clearance [9] [mL/min/kg]	CL free [10] [mL/min/kg]	Activity [11] [%]	microsomal CLint [12] [µL/min/mg]	solubility thermodynamic at 48 h [13] [µM]
COc1cc(-c2cc(F)cnc2OC)c(F)cc1-c1nccc2cc(S(=O)(=O)Nc3ccon3)ccc12	151	> 10000	< 14	21									
COc1cc(-c2cc(F)cc(F)c2)c(F)cc1-c1nccc2cc(S(=O)(=O)Nc3ccon3)ccc12	47	> 10000	30	< 14	40								
COc1cc(-c2cccc(F)c2)c(Cl)cc1-c1c(=O)n(C)cc2cc(S(=O)(=O)Nc3ccon3)ccc12	69	> 10000	< 14	21									
COc1cc(C(F)(F)F)ccc1-c1nccc2cc(S(=O)(=O)Nc3ccncn3)ccc12		> 30000			730	0.917	183	7200	4.33	26.7	177		
COc1cc(-c2ccc(C(F)(F)F)cc2)c(F)cc1-c1nccc2cc(S(=O)(=O)Nc3ccon3)ccc12	0	> 10000	< 14	< 14									
COc1cc(-c2cccc(C(F)(F)F)c2)ccc1-c1nccc2cc(S(=O)(=O)Nc3ccon3)ccc12	7				61								
COc1cc(-c2cccc(F)c2)c(Cl)cc1-c1nccc2cc(S(=O)(=O)Nc3ccon3)ccc12	68	> 10000	< 14	18	49 to 51	0.05	700	> 27000	0.783	26.7 to 31.7	58		
COc1cc(-c2cccc(F)c2)c(Cl)cc1-c1ncc(O)c2cc(S(=O)(=O)Nc3ccon3)ccc12	28		15	28		2.17				2330			
COc1cc(-c2cccc(F)c2)c(Cl)cc1-c1nccc2cc(S(=O)(=O)Nc3ccncn3)ccc12	24	> 10000	< 14	< 14	65			> 27000					
COc1cc(-c2cccc(C(F)(F)F)c2)c(C#N)cc1-c1nccc2cc(S(=O)(=O)Nc3ccon3)ccc12	5				28								
COc1cc(-c2cccc(F)c2)c(Cl)cc1-c1c(N)nnc2cc(S(=O)(=O)Nc3ccon3)ccc12	95	140	< 14	< 14									
COc1cc(-c2cccc(F)c2)c(Cl)cc1-c1nccc2cc(S(=O)(=O)Nc3ncco3)ccc12	38	> 10000	46	98				> 27000					
COc1cc(-c2cccc(Cl)c2)c(F)cc1-c1nccc2cc(S(=O)(=O)Nc3ccon3)ccc12	34		36	34									
COc1cc(C(F)(F)F)ccc1-c1ncnc2cc(S(=O)(=O)Nc3nccs3)ccc12		> 30000				0.217	450	> 50000		200	128		
COc1cc(-c2cccc(F)c2)c(Cl)cc1-c1nccc2cc(S(=O)(=O)Nc3cccnn3)ccc12	52		< 14	29				> 27000					
COc1cc(-c2cc(F)cc(F)c2)ccc1-c1nccc2cc(S(=O)(=O)Nc3ccon3)ccc12	38												
COc1cc(-c2cccc(C)c2)c(F)cc1-c1nccc2cc(S(=O)(=O)Nc3ccon3)ccc12	54	> 10000	36	34	47								
COc1cc(-c2ccc(Cl)c(C)c2)c(F)cc1-c1nccc2cc(S(=O)(=O)Nc3ccon3)ccc12	1	> 10000	35	21									
COc1cc(-c2cccc(F)c2)c(Cl)cc1-c1nccc2cc(S(=O)(=O)Nc3ncccn3)ccc12	31	> 10000	< 14	32	120			> 27000					
COc1cc(-c2cccc(F)c2)ccc1-c1nccc2cc(S(=O)(=O)Nc3ccncn3)ccc12		> 30000	< 14	< 14	150	0.817	6500	1300	28.3	152	12	< 14	344 (≈ 167 µg/mL)
COc1cc(-c2cc(F)cc(F)c2)c(C#N)cc1-c1nccc2cc(S(=O)(=O)Nc3ccon3)ccc12	54				140								
COc1cc(-c2cccc(F)c2)c(Cl)cc1-c1ncnc2cc(S(=O)(=O)Nc3ccon3)ccc12	59		21	58		2				417			
COc1cc(-c2cccc(F)c2)c(Cl)cc1-c1[nH]c(=O)cc2cc(S(=O)(=O)Nc3ccon3)ccc12	27	820	< 14	18		13.7	25000		35	8500			
COc1cc(-c2cccc(F)c2)c(Cl)cc1-c1nccc2cc(S(=O)(=O)Nc3ncns3)ccc12	5.9	1500	< 14	< 14				800					
COc1cc(-c2cccc(F)c2)c(Cl)cc1-c1nn(C)c(=O)c2cc(S(=O)(=O)Nc3ccon3)ccc12	54		16	25	120	1.83	10300		35	517			
COc1cc(-c2cccc(F)c2)c(Cl)cc1-c1nccc2cc(S(=O)(=O)Nc3ncon3)ccc12	10		< 14	20	47	2.83	15700	> 27000	26.7	2570			

Source: ChEMBL document CHEMBL4011598, “Sulfonamides as Selective NaV1.7 Inhibitors: Optimizing Potency and Pharmacokinetics While Mitigating Metabolic Liabilities” (J Med Chem, 2017)
